In ChEMBL document CHEMBL3407367 (J Med Chem, 2015):
≈ marks a conversion by molar mass, not a printed value. Calls of active or inactive are those of the source. The rule behind the calls is not given here. Positions of bridges follow the written chain, without caps; N, C: chain ends. Non-standard residues stand in square brackets, D forms with d. Residues, ends and D or L forms follow the SMILES beside them. Trp(1-Me) = Cn1cc(C[C@H](N)C(=O)O)c2ccccc21; 1Nal = N[C@@H](Cc1cccc2ccccc12)C(=O)O

Tests used:
RPE [1] = experiment: Inhibition of complement activation in human fetal RPE cells assessed as reduction in C5b-9 formation at 1 uM by fluorescence assay in presence of complement-competant human serum; type: cell-based
Summary of the method: (§1)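 Human fetal RPE cells from two donor lines (081309, 072810) were grown on porous supports in Miller medium with 5% FCS. Peptide (1 µM; one experiment 1, 10, 50 µM) in serum-free medium with 10% human complement serum was premixed 30 min at RT, then incubated overnight at 37 °C. Samples were PFA-fixed and sections immunostained; the confocal C5b-9/ApoE area ratio is given as % of serum-only control; n = 10; Mann–Whitney U.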

[2] = Solubility of the compound in PBS at pH 7.4 after 24 to 48 hrs by spectrophotometry; type: physicochemical
Summary of the method: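 About 1 mg peptide put in 200 μL PBS pH 7.4 (top reportable value 5 mg/mL). Vortexed 30 s, centrifuged 13000g for 5 min. Supernatant A280 read and converted to concentration by Beer–Lambert, with extinction coefficients from Trp/Tyr count. Samples held at 4 °C and re-read at 24 and 48 h. Mean and standard deviation of three readings per sample.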

RPE [3] = experiment: Inhibition of complement activation in human fetal RPE cells assessed as reduction in C5b-9 formation at 50 uM by fluorescence assay in presence of complement-competant human serum; type: cell-based; summary of the method: as §1
Complement C3 = Complement C3 (Homo sapiens, UniProt P01024); experiment: Inhibition of C3 cleavage in human serum assessed as reduction in C5b-9 formation compound preincubated for 15 mins measured 1 hr post LPS stimulation by ELISA
Complement C3, sequence (P01024 23-667 limits assumed): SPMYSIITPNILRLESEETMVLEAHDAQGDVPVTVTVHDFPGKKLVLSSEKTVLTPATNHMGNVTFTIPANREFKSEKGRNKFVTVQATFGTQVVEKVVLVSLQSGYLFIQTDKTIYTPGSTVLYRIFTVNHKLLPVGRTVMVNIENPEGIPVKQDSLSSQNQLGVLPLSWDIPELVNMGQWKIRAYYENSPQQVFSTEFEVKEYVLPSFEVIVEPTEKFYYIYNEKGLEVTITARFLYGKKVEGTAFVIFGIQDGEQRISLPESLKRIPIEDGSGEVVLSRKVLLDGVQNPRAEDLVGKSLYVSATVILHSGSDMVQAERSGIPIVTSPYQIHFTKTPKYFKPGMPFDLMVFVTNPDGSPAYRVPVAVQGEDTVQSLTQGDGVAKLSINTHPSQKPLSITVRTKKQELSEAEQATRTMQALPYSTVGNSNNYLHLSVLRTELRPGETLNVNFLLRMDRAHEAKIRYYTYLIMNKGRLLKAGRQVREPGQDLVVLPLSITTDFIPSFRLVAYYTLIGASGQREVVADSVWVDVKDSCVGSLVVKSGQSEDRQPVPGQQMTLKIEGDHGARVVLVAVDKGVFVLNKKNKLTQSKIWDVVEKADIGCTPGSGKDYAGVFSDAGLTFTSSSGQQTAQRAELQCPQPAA
Complement C3, sequence (P01024 672-1663 limits assumed): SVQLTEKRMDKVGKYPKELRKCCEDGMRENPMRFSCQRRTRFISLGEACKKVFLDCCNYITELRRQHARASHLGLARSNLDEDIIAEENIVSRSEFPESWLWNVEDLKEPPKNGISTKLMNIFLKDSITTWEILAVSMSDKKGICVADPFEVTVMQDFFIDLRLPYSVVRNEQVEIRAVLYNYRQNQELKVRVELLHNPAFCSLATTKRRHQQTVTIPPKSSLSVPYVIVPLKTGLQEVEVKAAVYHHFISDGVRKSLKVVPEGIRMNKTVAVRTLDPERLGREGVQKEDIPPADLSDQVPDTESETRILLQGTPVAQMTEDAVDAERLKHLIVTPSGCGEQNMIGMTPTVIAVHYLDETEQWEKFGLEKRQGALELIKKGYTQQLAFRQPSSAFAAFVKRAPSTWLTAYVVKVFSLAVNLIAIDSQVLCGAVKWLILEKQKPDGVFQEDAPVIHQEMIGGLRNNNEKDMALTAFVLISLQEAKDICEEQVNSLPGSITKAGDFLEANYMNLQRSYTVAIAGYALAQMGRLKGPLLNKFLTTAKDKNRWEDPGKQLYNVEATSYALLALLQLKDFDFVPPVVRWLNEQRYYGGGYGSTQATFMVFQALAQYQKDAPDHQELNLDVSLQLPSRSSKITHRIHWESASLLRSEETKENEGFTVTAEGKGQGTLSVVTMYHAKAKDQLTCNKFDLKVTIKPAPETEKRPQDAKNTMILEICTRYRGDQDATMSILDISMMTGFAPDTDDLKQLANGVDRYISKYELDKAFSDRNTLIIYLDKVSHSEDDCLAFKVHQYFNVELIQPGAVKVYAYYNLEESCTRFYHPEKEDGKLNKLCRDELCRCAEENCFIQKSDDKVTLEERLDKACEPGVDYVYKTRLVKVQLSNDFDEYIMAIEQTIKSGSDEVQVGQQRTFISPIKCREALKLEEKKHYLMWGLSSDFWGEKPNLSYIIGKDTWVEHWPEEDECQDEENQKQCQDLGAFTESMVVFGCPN

SMILES | inhibition (RPE [1]) | solubility [2] | further results
CC[C@H](C)[C@H](NC(C)=O)C(=O)N[C@H]1CSSC[C@@H](C(=O)N[C@H](C(N)=O)[C@@H](C)O)NC(=O)[C@H](CCCNC(=N)N)NC(=O)[C@H](Cc2cnc[nH]2)NC(=O)[C@H](C)NC(=O)CNC(=O)[C@H](Cc2c[nH]c3ccccc23)NC(=O)[C@H](CC(=O)O)NC(=O)[C@H](CCC(N)=O)NC(=O)[C@H](Cc2c[nH]c3ccccc23)NC(=O)[C@H](C(C)C)NC1=O | Active | 3200 µg/mL (≈ 1980 µM) | –
CC[C@H](C)[C@H](NC(=O)[C@H](CO)NC(=O)[C@H](CCCNC(=N)N)NC(C)=O)C(=O)N[C@H]1CSSC[C@@H](C(=O)N[C@H](C(N)=O)[C@@H](C)O)NC(=O)[C@H](CCCNC(=N)N)NC(=O)[C@H](Cc2cnc[nH]2)NC(=O)[C@H](C)NC(=O)CNC(=O)[C@H](Cc2c[nH]c3ccccc23)NC(=O)[C@H](CC(=O)O)NC(=O)[C@H](CCC(N)=O)NC(=O)[C@H](Cc2ccc(O)cc2)NC(=O)[C@H](C(C)C)NC1=O | Active | 5000 µg/mL (≈ 2730 µM) | –
CC[C@H](C)[C@H](NC(C)=O)C(=O)N[C@H]1CSSC[C@@H](C(=O)N[C@H](C(N)=O)[C@@H](C)O)NC(=O)[C@H](CCCNC(=N)N)NC(=O)[C@H](Cc2cnc[nH]2)NC(=O)[C@H](C)NC(=O)CNC(=O)[C@H](Cc2c[nH]c3ccccc23)NC(=O)[C@H](CC(=O)O)NC(=O)[C@H](CCC(N)=O)NC(=O)[C@H](Cc2cn(C)c3ccccc23)NC(=O)[C@H](C(C)C)NC1=O | – | 1900 µg/mL (≈ 1170 µM) | –
CC[C@H](C)[C@H](N)C(=O)N[C@H]1CSSC[C@@H](C(=O)N[C@H](C(N)=O)[C@@H](C)O)NC(=O)[C@H](CCCNC(=N)N)NC(=O)[C@H](Cc2cnc[nH]2)NC(=O)[C@H](Cc2cnc[nH]2)NC(=O)CNC(=O)[C@H](Cc2c[nH]c3ccccc23)NC(=O)[C@H](CC(=O)O)NC(=O)[C@H](CCC(N)=O)NC(=O)[C@H](C(C)C)NC(=O)[C@H](C(C)C)NC1=O | – | – | inhibition (RPE [3]): Active
CC[C@H](C)[C@H](NC(C)=O)C(=O)N[C@H]1CSSC[C@@H](C(=O)N[C@H](C(N)=O)[C@@H](C)O)NC(=O)[C@H](CCCNC(=N)N)NC(=O)[C@H](Cc2cnc[nH]2)NC(=O)[C@](C)(CC)NC(=O)CNC(=O)[C@H](Cc2c[nH]c3ccccc23)NC(=O)[C@H](CC(=O)O)NC(=O)[C@H](CCC(N)=O)NC(=O)[C@H](Cc2c[nH]c3ccccc23)NC(=O)[C@H](C(C)C)NC1=O | Active | – | –
CC[C@H](C)[C@H](NC(C)=O)C(=O)N[C@H]1CSSC[C@@H](C(=O)N[C@H](C(N)=O)[C@@H](C)O)NC(=O)[C@H](CCCNC(=N)N)NC(=O)[C@H](Cc2cnc[nH]2)NC(=O)[C@H](Cc2cccc3ccccc23)NC(=O)CNC(=O)[C@H](Cc2c[nH]c3ccccc23)NC(=O)[C@H](CC(=O)O)NC(=O)[C@H](CCC(N)=O)NC(=O)[C@H](Cc2c[nH]c3ccccc23)NC(=O)[C@H](C(C)C)NC1=O (Ac-ICVWQDWG[1Nal]HRCT-NH2; disulfide 2-12) | – | 100 µg/mL (≈ 57.5 µM) | –
CC[C@H](C)[C@H](NC(C)=O)C(=O)N[C@H]1CSSC[C@@H](C(=O)N[C@H](C(N)=O)[C@@H](C)O)NC(=O)[C@H](CCCNC(=N)N)NC(=O)[C@H](Cc2cnc[nH]2)NC(=O)[C@H](Cc2cccc3ccccc23)NC(=O)CNC(=O)[C@H](Cc2c[nH]c3ccccc23)NC(=O)[C@H](CC(=O)O)NC(=O)[C@H](CCC(N)=O)NC(=O)[C@H](Cc2cn(C)c3ccccc23)NC(=O)[C@H](C(C)C)NC1=O (Ac-ICV[Trp(1-Me)]QDWG[1Nal]HRCT-NH2; disulfide 2-12) | – | 100 µg/mL (≈ 57 µM) | IC50 (Complement C3): 4 µM
CC(=O)N[C@@H](CC(N)=O)C(=O)N[C@@H](CCCNC(=N)N)C(=O)N[C@@H](CC(C)C)C(=O)N[C@H]1CSSC[C@@H](C(=O)N[C@H](C(N)=O)[C@@H](C)O)NC(=O)[C@H](CCCNC(=N)N)NC(=O)[C@H](Cc2cnc[nH]2)NC(=O)[C@H](C)NC(=O)CNC(=O)[C@H](Cc2c[nH]c3ccccc23)NC(=O)[C@H](CC(=O)O)NC(=O)[C@H](CCC(N)=O)NC(=O)[C@H](Cc2c[nH]c3ccccc23)NC(=O)[C@H](C(C)C)NC1=O (Ac-NRLCVWQDWGAHRCT-NH2; disulfide 4-14) | Active | – | –
CC(=O)N[C@@H](CC(N)=O)C(=O)N[C@@H](CCCNC(=N)N)C(=O)N[C@@H](CC(C)C)C(=O)N[C@H]1CSSC[C@@H](C(=O)N[C@H](C(N)=O)[C@@H](C)O)NC(=O)[C@H](CCCNC(=N)N)NC(=O)[C@H](Cc2cnc[nH]2)NC(=O)[C@H](Cc2cccc3ccccc23)NC(=O)CNC(=O)[C@H](Cc2c[nH]c3ccccc23)NC(=O)[C@H](CC(=O)O)NC(=O)[C@H](CCC(N)=O)NC(=O)[C@H](Cc2c[nH]c3ccccc23)NC(=O)[C@H](C(C)C)NC1=O (Ac-NRLCVWQDWG[1Nal]HRCT-NH2; disulfide 4-14) | Active | – | –
CC[C@H](C)[C@H](NC(=O)[C@H](CO)NC(=O)[C@H](CCCNC(=N)N)NC(C)=O)C(=O)N[C@H]1CSSC[C@@H](C(=O)N[C@H](C(N)=O)[C@@H](C)O)NC(=O)[C@H](CCCNC(=N)N)NC(=O)[C@H](Cc2cnc[nH]2)NC(=O)[C@H](C)NC(=O)CNC(=O)[C@H](Cc2c[nH]c3ccccc23)NC(=O)[C@H](CC(=O)O)NC(=O)[C@H](CCC(N)=O)NC(=O)[C@H](Cc2cccc3ccccc23)NC(=O)[C@H](C(C)C)NC1=O (Ac-RSICV[1Nal]QDWGAHRCT-NH2; disulfide 4-14) | Active | – | –
CC[C@H](C)[C@H](N)C(=O)N[C@H]1CSSC[C@@H](C(=O)N[C@H](C(N)=O)[C@@H](C)O)NC(=O)[C@H](CCCN=C(N)N)NC(=O)[C@H](Cc2cnc[nH]2)NC(=O)[C@H](Cc2cnc[nH]2)NC(=O)CNC(=O)[C@H](Cc2c[nH]c3ccccc23)NC(=O)[C@H](CC(=O)O)NC(=O)[C@H](CCC(N)=O)NC(=O)[C@H](C(C)C)NC(=O)[C@H](C(C)C)NC1=O [COMPSTATIN] | – | 4500 µg/mL (≈ 2900 µM) | –
